From ChEMBL document CHEMBL4138314, “Synthesis and Evaluation of N-Phenyl-3-sulfamoyl-benzamide Derivatives as Capsid Assembly Modulators Inhibiting Hepatitis B Virus (HBV)” (J Med Chem, 2018) come the findings set out here.

≈ marks a conversion by molar mass, not a printed value. Calls of active or inactive are those of the source. The calls are words filed in the database; no cut-off is given here.

For series [1], the system named is HBV genotype D. Nature of the series: Antiviral activity against HBV genotype D infected in human HepG2.2.15 cells assessed as inhibition of viral DNA level treated twice for 3 days measured after 6 days by real time PCR. It is filed as functional, organism-based. The conditions noted are these: for EC50: Hepatitis B virus; for Activity: hepatitis B virus genotype D. (Real-time PCR tracks product formation cycle by cycle.)

Series [2] in a line: Cytotoxicity against human HepG2 cells after 6 days by resazurin assay. It is filed as cell-based. In general terms: The colour change of resazurin is a common sign of viable cells or microbes.
The nature of series [3]: Drug metabolism in human liver microsomes at 1 uM after 15 mins by LC-MS/MS analysis. The class given is ADME, microsome. The note with it: read-out: Drug metabolism. The essentials: (§1)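 Compound incubated 15 min with human or mouse liver microsomes; stability expressed as percent turnover (metabolised) at 15 min.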
(Microsomes from liver hold many membrane-bound enzymes, among them those of drug oxidation.)

Series [4] concerns HBV genotype D. Nature of the series: Antiviral activity against HBV genotype D infected in chimeric mouse with humanized liver assessed as log reduction in viral DNA level in serum at 0.03 mg/kg, po qd for 28 days by RT-PCR method. The class given is functional, hepatitis B virus genotype D. The essentials: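 HBV genotype D-infected chimeric mice with humanized liver (human hepatocyte replacement index ≥70%, judged by serum human albumin). Dosing was once daily for 28 days: test article 200 mg/kg s.c., entecavir 0.03 mg/kg oral as positive control, and oral saline as negative control. The read-out was serum HBV DNA (copies/mL), given as mean log change from baseline at day 29.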

In the next series the test system is HepG2. Nature of the series: (§2) Cytotoxicity against human HepG2 cells after 4 to 6 days by resazurin assay. The class given is cell-based. The conditions noted are these: hepg2.
In series [5] the target is Core antigen (Hepatitis B virus) (UniProt Q03732). Nature of the series: Induction of HBV Maleimidyl BoDIPY-FL-labeled capsid Cp*150 mutant aggregation incubated for 30 mins measured every 10 secs for 30 mins by fluorescence quenching assay.
The nature of series [6]: Drug metabolism in mouse liver microsomes at 1 uM after 15 mins by LC-MS/MS analysis. The conditions noted are these: read-out: Drug metabolism. The class given is ADME, microsome. The essentials:
as §1

Series [7] concerns Hepatitis B virus. Nature of the series: Antiviral activity against Hepatitis B virus infected in human HepG2.117 cells assessed as inhibition of viral DNA level after 3 days by real time PCR. It is filed as functional, organism-based. The note with it: HepG2.117, 72 h.
Series [8] in a line: Kinetic solubility of the compound at pH 7.4 after 4 hrs by UPLC-UV analysis. The class given is physicochemical. The conditions noted are these: buffer, read-out: Kinetic_solubility.
Series [9] concerns the target 5-hydroxytryptamine receptor 2B (Homo sapiens, UniProt P41595). The series is described as follows: Antagonist activity at 5-HT2B (unknown origin). It is filed as functional. The gist of the method: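 Receptor/ion channel/transporter panel of 80 targets screened at 10 µM, giving percent effect at 5-HT2B; follow-up 5-HT2B functional testing in agonist and antagonist modes, with antagonist IC50 determined.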

Series [10] has as its system Hepatitis B virus. The series is described as follows: Induction of HBV capsid core protein CP149 aggregation assessed as large aberrant structure formation at 20 uM after 24 hrs by size exclusion chromatographic analysis. The gist of the method:
(§3)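 Recombinant HBV core assembly domain (aa 1–149, Cp149) was incubated with compound at 20 µM for 24 h, with a no-compound control run in parallel. Size exclusion chromatography gave the ratio of Cp149 dimer AUC to aggregated Cp149 AUC.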

For series [11], the system named is Hepatitis B virus. The series is described as follows: Induction of HBV capsid core protein CP149 aggregation assessed as ratio between area under the curve for observed amount of core dimer and area under the curve for aggregated core protein at 20 uM after 24 hrs by size exclusion chromatographic analysis. The essentials:
as §3

Series [12] can be described thus: as §2. It is filed as cell-based. The note with it: HepG2 cells.
Series [13] is described as follows: Drug metabolism in human primary hepatocytes assessed as cleavage of N-phenylamide. The class given is ADME, cell-based, Hepatocyte. The essentials: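 Compound incubated with primary hepatocytes and checked for cleavage of the N-phenylamide bond.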
The nature of series [14]: Cytotoxicity against human HepG2 cells after 4 days by resazurin assay. The class given is cell-based.

Core antigen (Hepatitis B virus), sequence (Q03732 as listed by the source): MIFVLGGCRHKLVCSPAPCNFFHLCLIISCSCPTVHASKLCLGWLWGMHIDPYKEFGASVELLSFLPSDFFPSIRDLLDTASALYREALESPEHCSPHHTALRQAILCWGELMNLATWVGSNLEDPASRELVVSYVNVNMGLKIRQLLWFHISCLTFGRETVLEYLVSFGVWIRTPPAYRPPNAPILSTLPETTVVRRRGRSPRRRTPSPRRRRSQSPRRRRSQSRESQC
5-hydroxytryptamine receptor 2B, sequence (P41595 whole entry): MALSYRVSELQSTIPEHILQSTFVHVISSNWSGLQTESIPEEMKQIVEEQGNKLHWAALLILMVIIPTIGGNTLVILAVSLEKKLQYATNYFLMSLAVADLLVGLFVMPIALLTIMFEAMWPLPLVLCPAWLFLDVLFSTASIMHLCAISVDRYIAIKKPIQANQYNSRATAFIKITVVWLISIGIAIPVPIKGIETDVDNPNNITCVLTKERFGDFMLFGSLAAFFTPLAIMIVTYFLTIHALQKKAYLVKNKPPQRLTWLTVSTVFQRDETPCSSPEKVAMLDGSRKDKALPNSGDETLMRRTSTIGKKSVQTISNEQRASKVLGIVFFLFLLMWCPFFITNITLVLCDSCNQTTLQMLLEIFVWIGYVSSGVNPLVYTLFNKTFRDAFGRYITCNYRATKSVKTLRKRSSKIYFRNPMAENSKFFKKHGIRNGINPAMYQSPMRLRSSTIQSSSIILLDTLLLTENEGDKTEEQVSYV

The term EC50 denotes the concentration needed to bring the measured effect to its halfway point. For orientation: CC50 means the concentration at which the toxic effect on the cells reaches its halfway point. Low readings indicate harm at low concentration, high ones better tolerance by the cells. Regarding `Cc1ccccc1NC(=O)c1cccc(S(=O)(=O)NC2CCCCC2)c1`, the EC50 in the series with HBV genotype D [1] stood at 4.18 µM. The cytotoxic concentration (CC50) at 144 h in series [2] was above 25 µM. The metabolised at 0.25 h, 1 µM in [3] stood at 86%.

As to `C=C1[C@H](CO)[C@@H](O)C[C@@H]1n1cnc2c(=O)[nH]c(N)nc21.O` [ENTECAVIR], the “log(activity)” value in the series with HBV genotype D [4] came out at 3.03.

A word on the EC20: it is the concentration needed for an effect of 20%. The term IC50 denotes the concentration needed to halve the response being measured. Lower therefore signals greater potency in that assay. Regarding `CC(C)NS(=O)(=O)c1cccc(C(=O)Nc2ccc(F)c(F)c2)c1`, in the series with HepG2, the EC20 came out at 1 µM. The concentration giving a half-maximal response (EC50) amounted to 0.21 µM in the series with HBV genotype D [1] and 0.4 µM in the series on Hepatitis B virus [7]. In series [5], the result was Active. Besides, the metabolised at 0.25 h, 1 µM in series [6] is 60%; in series [3] it was 18%. The solubility kinetic at 4 h in series [8] was above 100 µM. The 50% inhibitory concentration (IC50) in [9] came to 0.23 µM.

Consider `O=C(Nc1ccccc1)c1ccc(F)c(S(=O)(=O)NC2CCCCC2)c1`, for which, in the series with HBV genotype D [1], the EC50 stood at 2.23 µM and the Activity result was “Dose-dependent effect”. The compound also yielded a half-maximal cytotoxic concentration (CC50) at 144 h in series [2] of 16.4 µM. Also, the metabolised at 0.25 h, 1 µM in series [3] came to 100%.

As for `O=C(Nc1ccc(F)cc1)c1ccc(Cl)c(S(=O)(=O)N2CCCCCC2)c1`, the EC50 in the series on HBV genotype D [1] came to 0.66 µM. In addition, the Activity entry in the series on HBV genotype D [1] is “Dose-dependent effect”. In addition, the outcome in series [5] was Active. The values for the metabolised at 0.25 h, 1 µM in [6] and in [3] were 100% and 98%, respectively. Also, it took 17 µM to reach half-maximal cytotoxicity in series [2] (CC50 at 144 h). Further, in the series with Hepatitis B virus [10], the result was inactive. Also, the Ratio in the series on Hepatitis B virus [11] was determined as 0.01. For the same compound, the solubility kinetic at 4 h in [8] stood at 1 µM (≈ 0.411 µg/mL).

Turning to `Cc1c(F)ccc(NC(=O)c2cccc(S(=O)(=O)N[C@H]3CCOC3)c2)c1F`, in series [12], the half-maximal cytotoxic concentration (CC50) was above 25 µM. Moreover, the EC50 with HBV genotype D [1] came to 0.29 µM; in the series on Hepatitis B virus [7], 0.78 µM. Further, the results for the metabolised at 0.25 h, 1 µM in series [6] and in [3] were 66% and 25%, respectively. For the same compound, in [8], the solubility kinetic at 4 h is above 100 µM.

As for `O=C(Nc1ccccc1)c1cccc(S(=O)(=O)NC2CCCC2)c1`, in the series on HBV genotype D [1], the EC50 was determined as 0.6 µM and the Activity result is “Dose-dependent effect”. In addition, the result in series [5] was Active. Further, in [6], the metabolised at 0.25 h, 1 µM worked out at 98%. In series [2], this compound gave a CC50 at 144 h of 27.2 µM. Besides, the outcome with Hepatitis B virus [10] was inactive. In the series with Hepatitis B virus [11], the Ratio was 0.3. In addition, in series [8], the solubility kinetic at 4 h worked out at 91 µM (≈ 31.3 µg/mL). Further, in series [3], the metabolised at 0.25 h, 1 µM amounted to 94%.

Turning to `CC(C)NS(=O)(=O)c1cccc(C(=O)Nc2ccc(F)c(C(C)C)c2)c1`, the CC50 in series [12] came out at 29.8 µM. Further, the EC50 in the series on HBV genotype D [1] stood at 1.4 µM; in the series with Hepatitis B virus [7], 2.79 µM. The metabolised at 0.25 h, 1 µM turned out to be 96% in series [6] and 31% in [3]. Moreover, the solubility kinetic at 4 h in series [8] amounted to 13 µM (≈ 4.92 µg/mL).

In series [12], `Cc1cc(NC(=O)c2cccc(S(=O)(=O)NC3(C)COC3)c2)ccc1F` came in with a CC50 of 47.1 µM. Further, the Drug metabolism result in [13] is given as “Metabolite_Detected”. The concentration giving a half-maximal response (EC50) with HBV genotype D [1] was 0.12 µM; in the series on Hepatitis B virus [7], 0.3 µM. The outcome in series [5] was Active. For the same compound, the metabolised at 0.25 h, 1 µM in [6] came out at 65%; in series [3], 7%. In series [8], the solubility kinetic at 4 h was above 100 µM.

In the case of `O=C(Nc1ccccc1)c1cc(S(=O)(=O)N2CCCCC2)c(Cl)cc1Cl`, the EC50 in the series on HBV genotype D [1] was 0.5 µM. Further, in the series on HBV genotype D [1], the Activity entry was “Dose-dependent effect”. Moreover, in series [5], the result was Active. Besides, the values for the metabolised at 0.25 h, 1 µM in [6] and in series [3] were 100% and 99%, respectively. In [2], this compound showed a CC50 at 144 h above 25 µM. Further, the outcome in the series with Hepatitis B virus [10] was inactive. The Ratio in the series on Hepatitis B virus [11] came to 0.2. Moreover, the solubility kinetic at 4 h in series [8] turned out to be 2 µM (≈ 0.827 µg/mL).

Compound `N#Cc1cc(NC(=O)c2cccc(S(=O)(=O)N[C@H]3CCOC3)c2)ccc1F` yielded a CC50 in series [12] above 50 µM. The EC50 with HBV genotype D [1] is 0.81 µM; in the series with Hepatitis B virus [7], 0.98 µM. Also, the figures for the metabolised at 0.25 h, 1 µM in series [6] and in series [3] were 27% and 13%, respectively. Also, in [8], the solubility kinetic at 4 h was above 100 µM.

As to `Cc1c(NC(=O)c2cccc(S(=O)(=O)N[C@H]3CCOC3)c2)ccc(F)c1F`, the CC50 in series [12] is above 25 µM. Besides, the figures for the EC50 in the series on HBV genotype D [1] and with Hepatitis B virus [7] were 3.63 µM and 1.91 µM, respectively. The metabolised at 0.25 h, 1 µM in series [6] was 68%; in [3], 37%. The solubility kinetic at 4 h in series [8] was above 100 µM.

For `Cc1cc(NC(=O)c2cccc(S(=O)(=O)NC(C)C)c2)ccc1F`, the half-maximal cytotoxic concentration (CC50) in series [12] is 47.5 µM. Moreover, the EC50 with HBV genotype D [1] is 0.07 µM; in the series with Hepatitis B virus [7], 0.15 µM. Moreover, in series [5], the result was Active. Besides, the metabolised at 0.25 h, 1 µM in series [6] was 80%; in series [3] it was 26%. For the same compound, the solubility kinetic at 4 h in series [8] stood at 41 µM (≈ 14.4 µg/mL).

Regarding `CCN(CC)S(=O)(=O)c1ccc(Cl)c(C(=O)Nc2ccccc2)c1`, in the series with HBV genotype D [1], the EC50 was 1.04 µM and the Activity result is “Dose-dependent effect”. Also, the CC50 at 144 h in series [2] is above 25 µM. In addition, the outcome in the series with Hepatitis B virus [10] was inactive. Besides, the Ratio in the series with Hepatitis B virus [11] was 0.7. The metabolised at 0.25 h, 1 µM in series [3] worked out at 80%.

For `O=C(Nc1ccc(F)cc1)c1cccc(C(=O)NC2CCCCC2)c1`, the EC50 with HBV genotype D [1] was above 100 µM; in the series with Hepatitis B virus [7], above 25 µM. Besides, the metabolised at 0.25 h, 1 µM in series [6] was determined as 93%; in series [3] it was 56%. The 50% cytotoxic concentration (CC50) at 96 h in series [14] was above 100 µM. Further, the Ratio in the series on Hepatitis B virus [11] was 6.4. Also, the solubility kinetic at 4 h in [8] is below 0.4 µM. The 50% inhibitory concentration (IC50) in series [9] came to 0.09 µM.
